Test results from ChEMBL document CHEMBL2163314, “Potent aminocyclitol glucocerebrosidase inhibitors are subnanomolar pharmacological chaperones for treating gaucher disease” (J Med Chem, 2012).

Key:
[1] = Agonist activity at glucosylceramidase […] mutant in lymphoblast obtained from Gaucher disease patient using 4-methylumbelliferyl-beta-D-glucopyranoside as substrate preincubated at 50 nM for 3 days measured 2 hrs post substrate addition by fluorescence assay relative to untreated control; type: functional, Homo sapiens
Outline: (§1)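 Homozygous L444P GD type 2 patient-derived lymphoblasts (GM08752) in RPMI-1640 with 15% FBS, seeded at 2 × 10^5 cells/well and exposed to compound for 3 days. Cells were washed with PBS and sonicated in water. Homogenate was assayed with 6 mM 4-methylumbelliferyl-β-D-glucopyranoside in 0.1 M citrate phosphate, pH 5.2, with 0.25% taurocholate and 0.1% Triton X-100, for 2 h at 37 °C. Fluorescence read at 355/460 nm, normalized to untreated cells, triplicate.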

[2] = Agonist activity at glucosylceramidase […] mutant in lymphoblast obtained from Gaucher disease patient using 4-methylumbelliferyl-beta-D-glucopyranoside as substrate preincubated at 5 nM for 3 days measured 2 hrs post substrate addition by fluorescence assay relative to untreated control; type: functional, Homo sapiens
Outline: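 L444P homozygous lymphoblasts from a GD type 2 patient, cultured in RPMI-1640 with 15% FBS at 37 °C, 5% CO2, seeded 2 × 10^5 cells/well and treated 3 days. Sonicated water lysate assayed with 6 mM 4-MU-β-glucoside at pH 5.2 (citrate phosphate, taurocholate, Triton X-100), 37 °C for 2 h. Fluorescence at 355/460 nm, relative to untreated cells; triplicate.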

[3] = Agonist activity at glucosylceramidase […] mutant in lymphoblast obtained from Gaucher disease patient using 4-methylumbelliferyl-beta-D-glucopyranoside as substrate preincubated at 1 uM for 3 days measured 2 hrs post substrate addition by fluorescence assay relative to untreated control; type: functional, Homo sapiens; outline: as §1
[4] = target: T1, Non-lysosomal glucosylceramidase (Mus musculus) (UniProt Q69ZF3); test: Inhibition of GBA2 activity in mouse tissue homogenate at 5 uM
T1 sequence (whole entry): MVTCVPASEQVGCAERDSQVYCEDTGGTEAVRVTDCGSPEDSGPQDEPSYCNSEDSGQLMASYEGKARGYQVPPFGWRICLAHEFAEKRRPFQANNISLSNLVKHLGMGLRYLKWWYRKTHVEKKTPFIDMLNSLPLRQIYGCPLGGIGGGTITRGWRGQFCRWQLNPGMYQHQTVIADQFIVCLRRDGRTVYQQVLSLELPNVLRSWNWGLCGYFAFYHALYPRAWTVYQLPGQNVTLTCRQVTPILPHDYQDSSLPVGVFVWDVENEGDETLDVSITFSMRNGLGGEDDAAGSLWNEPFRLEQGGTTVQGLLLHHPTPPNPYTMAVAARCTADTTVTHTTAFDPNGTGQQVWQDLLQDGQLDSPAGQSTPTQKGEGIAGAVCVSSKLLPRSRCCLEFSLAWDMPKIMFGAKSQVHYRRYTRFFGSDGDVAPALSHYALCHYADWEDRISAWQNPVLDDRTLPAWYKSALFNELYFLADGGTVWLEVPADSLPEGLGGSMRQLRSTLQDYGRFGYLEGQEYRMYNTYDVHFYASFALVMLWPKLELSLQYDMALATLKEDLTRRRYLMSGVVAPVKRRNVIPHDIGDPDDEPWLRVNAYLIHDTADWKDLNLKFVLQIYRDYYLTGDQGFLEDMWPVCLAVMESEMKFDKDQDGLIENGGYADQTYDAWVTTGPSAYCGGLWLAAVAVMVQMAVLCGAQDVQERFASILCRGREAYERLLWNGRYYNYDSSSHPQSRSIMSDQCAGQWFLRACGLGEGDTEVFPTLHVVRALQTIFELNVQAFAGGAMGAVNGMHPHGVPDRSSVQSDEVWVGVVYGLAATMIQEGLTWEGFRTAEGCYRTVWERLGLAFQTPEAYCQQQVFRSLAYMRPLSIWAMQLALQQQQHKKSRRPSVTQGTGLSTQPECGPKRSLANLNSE
Outline: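 Mouse tissue homogenates were used to separate nonlysosomal GBA2 from lysosomal GCase β-glucosidase activity. Compounds were screened at 50 and 5 μM with 3 mM substrate. Two independent experiments, each run in duplicate.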

[5] = target: T2, Lysosomal acid glucosylceramidase (Homo sapiens, UniProt P04062); test: Inhibition of lysosomal beta-glucosidase in human fibroblast using 4-methylumbelliferyl-beta-D-glucopyranoside as substrate preincubated for 24 hrs before substrate addition measured after 2 hrs by fluorometry
T2 sequence (P04062 whole entry): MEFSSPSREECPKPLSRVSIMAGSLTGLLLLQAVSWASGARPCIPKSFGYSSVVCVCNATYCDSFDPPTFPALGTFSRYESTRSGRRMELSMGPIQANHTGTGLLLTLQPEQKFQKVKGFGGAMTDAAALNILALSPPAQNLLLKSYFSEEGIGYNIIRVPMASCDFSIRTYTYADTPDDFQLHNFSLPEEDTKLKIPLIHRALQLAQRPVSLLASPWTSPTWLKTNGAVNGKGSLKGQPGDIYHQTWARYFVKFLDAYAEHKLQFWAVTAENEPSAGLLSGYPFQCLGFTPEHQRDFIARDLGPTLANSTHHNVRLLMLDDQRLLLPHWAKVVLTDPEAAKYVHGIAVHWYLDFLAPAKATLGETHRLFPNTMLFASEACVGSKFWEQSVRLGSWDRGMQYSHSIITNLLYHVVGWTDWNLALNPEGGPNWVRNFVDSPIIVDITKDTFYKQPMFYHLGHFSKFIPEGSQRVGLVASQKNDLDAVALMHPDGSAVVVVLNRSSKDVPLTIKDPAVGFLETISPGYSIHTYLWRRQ
Outline: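 Wild-type human fibroblasts (DMEM, 10% FBS; passages 14–30) plated overnight, then compound in fresh medium for 24 h at 37 °C, 5% CO2. Intact washed monolayers given PBS plus 200 mM acetate pH 4.0 and 5 mM 4-MU-β-glucoside, 37 °C for 2 h. Stopped by lysis in glycine/NaOH pH 10.6. Fluorescence at 355/460 nm; triplicate.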

Structure (SMILES): CCCCCCCCCN[C@H]1[C@H](O)[C@@H](O)[C@H](O)[C@@H](O)[C@H]1OC.Cl
- fold change (FC) [1]: 1.4

Structure (SMILES): CCCCCCCCCN[C@H]1[C@H](O)[C@@H](O)[C@H](O)[C@@H](O)[C@@H]1OCCCCCCCCC.Cl
- fold change (FC) [2]: 1.2

Structure (SMILES): CCCCCCCCCN[C@H]1[C@H](O)[C@@H](O)[C@H](O)[C@@H](O)[C@@H]1OC.Cl
- fold change (FC) [3]: 1.5

Structure (SMILES): CCCCCCCCCN[C@@H]1[C@H](O)[C@@H](O)[C@H](O)[C@@H](O)[C@@H]1O
- inhibition [4]: 69%

Structure (SMILES): CCCCCCCCCN[C@H]1[C@H](O)[C@@H](O)[C@H](O)[C@@H](O)[C@H]1OCCCCCCCCC.Cl
- IC50 [5]: 4.3 nM
